Results on three compounds are retold here after ChEMBL document CHEMBL1128257, “Chemically stable N-methyl-4-(alkylthio)cyclophosphamide derivatives as prodrugs of 4-hydroxycyclophosphamide” (J Med Chem, 1995).

A value given as a limit tells only on which side of the number the result lay.

As usually defined, the GI50 is the concentration giving 50% growth inhibition. The low end stands for more potent growth inhibition, the high end for less potent growth inhibition. In general, ILS refers to how much longer treated animals lived than controls. High values mean a large benefit in survival, low ones a small benefit in survival.

Data set [1] has as its system DMS-114. The data set can be described thus: cytotoxicity against small cell lung cancer subpanel (DMS 114); Experiment 2. The format is functional. The settings on record: Homo sapiens. The method, boiled down:
(§1)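 NCI 60 human tumour cell line screen. Compound dissolved in DMSO and tested at five concentrations (10^-4–10^-8 M). Growth followed over time as percent growth, with zero-time population set to zero. Value is log10 GI50, the log molar concentration giving 50% growth inhibition. Experiment 1 and Experiment 2 are separate runs.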

Data set [2] concerns RPMI-8226. The data set can be described thus: cytotoxicity against leukemia subpanel (RPMI-8226); Experiment 2. The format is functional. To be noted: Homo sapiens. In outline:
as §1

Data set [3] deals with HL-60. The data set can be described thus: cytotoxicity against leukemia subpanel (HL-60 (TB)); Experiment 1. It counts as functional. The settings on record: Homo sapiens. In outline: as §1
For data set [4], the system named is CCRF-CEM. The data set can be described thus: cytotoxicity against leukemia subpanel (CCRF-CEM); Experiment 1. It counts as functional. The settings on record: Homo sapiens. The method, boiled down: as §1
In data set [5] the test system is MOLT-4. The data set can be described thus: cytotoxicity against leukemia subpanel (MOLT-4); Experiment 2. It counts as functional. To be noted: Homo sapiens. In outline: as §1
A short description of data set [6]: MGDH represents the selectivity or relative sensitivity of the tumor cell panel to the drug.; Experiment 1. It counts as functional. In outline:
(§2)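 NCI 60-line screen, DMSO solutions at five concentrations (10^-4–10^-8 M). Log10 GI50 was found per line. MG MID is the calculated mean over all panels. Sensitivity is expressed as the log-scale difference of a line or subpanel from that mean. Experiment 1 and Experiment 2 are separate runs.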

In data set [7] the test system is Mus musculus. The data set can be described thus: Percentage increased life span against L1210 leukemia cells in mice;(1.08 mmol/kg dosage). The format is functional. The method, boiled down:
(§3)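 CDF1 mice (17–18 g) inoculated with L1210 lymphoid leukaemia cells per NIH protocol 1.100. A single 1.08 mmol/kg dose was given 24 h after inoculation. %ILS = (treated/control − 1) × 100 on survival times, with vehicle-treated mice as controls. Survivors beyond 30 days were counted separately.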

The subject of data set [8] is CCRF-CEM. The data set can be described thus: cytotoxicity against leukemia subpanel (CCRF-CEM); Experiment 2. It counts as functional. To be noted: Homo sapiens. The method, boiled down:
as §1

Data set [9] deals with DMS-114. The data set can be described thus: cytotoxicity against small cell lung cancer subpanel (DMS 114); Experiment 1. The format is functional. To be noted: Homo sapiens. In outline:
as §1

The test system of data set [10] is RPMI-8226. As to the kind of experiment: cytotoxicity against leukemia subpanel (RPMI-8226); Experiment 1. The format is functional. The settings on record: Homo sapiens. The method, boiled down:
as §1

Data set [11] has as its system HL-60. The data set can be described thus: cytotoxicity against leukemia subpanel (HL-60 (TB)); Experiment 2. It counts as functional. To be noted: Homo sapiens. In outline: as §1
The test system of data set [12] is K562. As to the kind of experiment: cytotoxicity against leukemia subpanel (K562); Experiment 2. The format is functional. To be noted: Homo sapiens. The method, boiled down:
as §1

Data set [13] concerns SR. The data set can be described thus: cytotoxicity against leukemia subpanel (SR); Experiment 2. To be noted: Homo sapiens. The format is functional. In outline: as §1
The test system of data set [14] is K562. As to the kind of experiment: cytotoxicity against leukemia subpanel (K562); Experiment 1. To be noted: Homo sapiens. The format is functional. In outline:
as §1

Data set [15] deals with DMS-273. The data set can be described thus: cytotoxicity against small cell lung cancer subpanel (DMS 273); Experiment 1. The format is functional. The settings on record: Homo sapiens. The method, boiled down: as §1
The nature of data set [16]: MGDH represents the selectivity or relative sensitivity of the tumor cell panel to the drug.; Experiment 2. The format is functional. In outline: as §2
Data set [17] deals with MOLT-4. As to the kind of experiment: cytotoxicity against leukemia subpanel (MOLT-4); Experiment 1. The format is functional. The settings on record: Homo sapiens. The method, boiled down:
as §1

Data set [18] concerns DMS-273. As to the kind of experiment: cytotoxicity against small cell lung cancer subpanel (DMS 273); Experiment 2. It counts as functional. To be noted: Homo sapiens. In outline: as §1
Data set [19] concerns SR. As to the kind of experiment: cytotoxicity against leukemia subpanel (SR); Experiment 1. The format is functional. The settings on record: Homo sapiens. The method, boiled down: as §1
The test system of data set [20] is Mus musculus. As to the kind of experiment: Percentage increased life span against L1210 leukemia cells in mice (1.08 mmol/kg dosage); Toxic. The format is toxicity, organism-based. In outline:
as §3

With `CCN(CC)C(=S)SC1CCOP(=O)(N(CCCl)CCCl)N1C` (stereo unspecified), the GI50 is 209 nM in the data set on DMS-114 [1]; 398 nM in the data set on RPMI-8226 [2]; 31.6 nM in the data set with HL-60 [3]; 31.6 nM with CCRF-CEM [4]; 69.2 nM with MOLT-4 [5]; 39.8 nM with CCRF-CEM [8]. Further, the GI50 is 170 nM in the data set on DMS-114 [9]; 331 nM in the data set with RPMI-8226 [10]; 288 nM with HL-60 [11]; 87.1 nM with K562 [12]; 389 nM in the data set with SR [13]; 52.5 nM in the data set with K562 [14]. In addition, the GI50 in the data set on DMS-273 [15] was 120 nM; in the data set on MOLT-4 [17], 49 nM; with DMS-273 [18] it was 380 nM; with SR [19] it was 37.1 nM. The “MGDH GI50” value in [6] turned out to be 69.72; in [16], 87.78. This compound also registered an increase in life span (ILS) with Mus musculus [7] of over 92%.

Consider `CN1C(OO)CCOP1(=O)N(CCCl)CCCl` (stereo unspecified), for which the increase in life span (ILS) entry in the data set with Mus musculus [20] was “Toxic”.

In turn, `O=P1(N(CCCl)CCCl)NCCCO1` (stereo unspecified) [CYCLOPHOSPHAMIDE ANHYDROUS] displayed an ILS in the data set with Mus musculus [7] of over 187%.
